Measurements published in ChEMBL document CHEMBL2321851, “Synthesis and biological evaluation of novel coumarin-pyrazoline hybrids endowed with phenylsulfonyl moiety as antitumor agents” (Eur J Med Chem, 2013).
Calls of active or inactive are those of the source.

Experiments:
Assay type in all cases: functional, cell-based
SNB-19 = assay: Growth inhibition of human SNB19 cells at 10 uM after 48 hrs by sulforhodamine B assay
Summary of the method: (§1)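 NCI-60 one-dose primary screen at 10^-5 M. Cells grown in RPMI 1640 with 5% FBS and 2 mM L-glutamine and plated by doubling time. Preincubated 24 h at 37 °C under 5% CO2. Drug exposure 48 h. Cells fixed with cold TCA and stained with 0.4% SRB; absorbance read at 515 nm. Reported as percent growth of treated versus untreated control.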

LOX IMVI = assay: Growth inhibition of human LOXIMVI cells at 10 uM after 48 hrs by sulforhodamine B assay
Summary of the method: (§2)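 Single-dose primary screen at 10^-5 M across the ~60-line panel grown in RPMI 1640 with 5% FBS and 2 mM glutamine, 48 h exposure at 37 °C. Cells TCA-fixed and SRB-stained, absorbance at 515 nm. Output is percent growth of treated versus untreated control cells.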

UACC-62 = assay: Growth inhibition of human UACC62 cells at 10 uM after 48 hrs by sulforhodamine B assay
Summary of the method: (§3)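 NCI-60 one-dose primary screen at 10^-5 M. Cells were grown in RPMI 1640 with 5% FBS and 2 mM L-glutamine and plated at 5,000–40,000 cells/well depending on doubling time. After 24 h preincubation at 37 °C in 5% CO2, drug was added for 48 h. Cells were fixed with TCA and stained with SRB, and absorbance was read at 515 nm. Values are growth percent versus untreated control.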

KM12 = assay: Growth inhibition of human KM12 cells at 10 uM after 48 hrs by sulforhodamine B assay; summary of the method: as §2
IGROV-1 = assay: Growth inhibition of human IGROV1 cells at 10 uM after 48 hrs by sulforhodamine B assay; summary of the method: as §2
Malme-3M = assay: Growth inhibition of human MALME-3M cells at 10 uM after 48 hrs by sulforhodamine B assay; summary of the method: as §2
U-251 = assay: Growth inhibition of human U251 cells at 10 uM after 48 hrs by sulforhodamine B assay; summary of the method: as §3
NCI-H460 = assay: Growth inhibition of human NCI-H460 cells at 10 uM after 48 hrs by sulforhodamine B assay; summary of the method: as §1
SR = assay: Growth inhibition of human SR cells at 10 uM after 48 hrs by sulforhodamine B assay; summary of the method: as §3
Hs-578T = assay: Growth inhibition of human Hs 578T cells at 10 uM after 48 hrs by sulforhodamine B assay; summary of the method: as §2
OVCAR-4 = assay: Growth inhibition of human OVCAR4 cells at 10 uM after 48 hrs by sulforhodamine B assay; summary of the method: as §1
SN12C = assay: Growth inhibition of human SN12C cells at 10 uM after 48 hrs by sulforhodamine B assay; summary of the method: as §1
SK-MEL-28 = assay: Growth inhibition of human SK-MEL-28 cells at 10 uM after 48 hrs by sulforhodamine B assay; summary of the method: as §1
HL-60(TB) = assay: Growth inhibition of human HL-60(TB) cells at 10 uM after 48 hrs by sulforhodamine B assay
Summary of the method: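 Single-dose primary screen at 10^-5 M, 48 h exposure, in an NCI panel line grown in RPMI 1640 with 5% FBS and 2 mM L-glutamine, with 24 h preincubation at 37 °C, 5% CO2. Suspension cells fixed with TCA and stained with sulforhodamine B, absorbance read at 515 nm. Reported as percentage growth relative to untreated control cells.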

Measured: growth inhibition (GI)

COc1ccc2ccc(=O)oc2c1C1=NN(S(=O)(=O)c2ccccc2)C(c2ccc(C)o2)C1 (stereo not drawn)
inactive: all assays above

COc1ccc2ccc(=O)oc2c1C1=NN(S(=O)(=O)c2ccccc2)C(c2cccs2)C1 (stereo not drawn)
inactive: all assays above
